# A selection: hits, their analogues and other compounds. The true share with any hit is near 4.6%.
# NF-kB neuron act: activators of NF-kB expression in neurons, primary screen, cell-based, HTS; human neuronal cells, NF-kB reporter expression; active compounds read high; 190,000 compounds, 1.6% hits; AID 1239, 2008; fold change at 12.5 µM; in the data active = fold change above about 3.3
# Mdm2 ligase inh: MDM2-luciferase reporter signal enhancers, primary screen, MDM2 E3 ligase inhibitor project, cell-based, luminescence, 1536-well | cell-based MDM2 ubiquitination luciferase reporter, 2 h; 0 = plate control, 100 = twice control, blank-subtracted | signal enhancement, % at 5 µM | 210,000 compounds, 0.11% hits | AID 1230, 2008;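 active = signal enhancement of 30% or more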;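 note: luminescence tracks abundance of the self-degrading MDM2-luciferase fusion protein; higher signal means inhibition of MDM2 E3 ligase activity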
#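 system = mammalian cells stably expressing self-ubiquitinating, self-degrading MDM2 E3–luciferase fusion | quantity = 2000 cells per well seeded | incubation = 4 h cell settling then 2 h compound exposure, 37 °C | signal = SteadyLite luminescence, 15 min reagent step | benchmarks = plate control and blank wells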
# APP 5'UTR act: activators of APP 5'UTR luciferase reporter, primary screen, SH-SY5Y cells; SH-SY5Y APP 5'UTR luciferase reporter, luminescence; zero percent = DMSO vehicle wells; 190,000 compounds, 1% hits; activation, % at 2 µM; AID 1276, 2008;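 active = activation above a set limit, based on mean plus 3 SD of controls, cut at about 140% in these data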
# Wee1 degr inh: Wee1 degradation inhibitors, primary screen, cell-based, HeLa, Wee1K328M-luciferase, luminescence. Wee1-like protein kinase (Homo sapiens), P30291. AID 1321, 2008. reporter increase, % at 5 µM. HeLa Luc-Wee1K328M stability; 100% = proteasome inhibitor MG132 effect. 220,000 compounds, 1.2% hits;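 active = activation above the mean of all tested compounds plus 3 SD, set per screening run, cut at about 8.8% in these data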;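 note: cells exposed to compound for 20 h before luminescence read; 0% = DMSO alone and 100% = MG132 at 30 µM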
# STAT1 act: STAT1 signaling activators, primary screen, cell-based, HTS, luciferase reporter. NIH 3T3 STAT1-luciferase reporter, IFN-gamma, luminescence; 100% = IFN-gamma alone, no compound. 200,000 compounds, 2.6% hits. AID 932, 2007. activation (% of control), % at 5.5 µM;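 active = activation above the screen-wide mean activation plus 3 SD, cut at about 130% in these data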;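 note: raw ratio to IFN-gamma control signal so 100% means no change and 0% no light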
# p97 inhibitor: inhibitors of human p97 ATPase, primary screen, biochemical; inhibition, % at 8 µM; 220,000 compounds, 0.42% hits; recombinant p97 ATPase, Kinase-Glo ATP luminescence, 3 h; in the data active = inhibition above about 15%;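 note: 0% = DMSO vehicle and 100% = wells lacking enzyme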
# Target sequence (P55072 whole entry, looked up): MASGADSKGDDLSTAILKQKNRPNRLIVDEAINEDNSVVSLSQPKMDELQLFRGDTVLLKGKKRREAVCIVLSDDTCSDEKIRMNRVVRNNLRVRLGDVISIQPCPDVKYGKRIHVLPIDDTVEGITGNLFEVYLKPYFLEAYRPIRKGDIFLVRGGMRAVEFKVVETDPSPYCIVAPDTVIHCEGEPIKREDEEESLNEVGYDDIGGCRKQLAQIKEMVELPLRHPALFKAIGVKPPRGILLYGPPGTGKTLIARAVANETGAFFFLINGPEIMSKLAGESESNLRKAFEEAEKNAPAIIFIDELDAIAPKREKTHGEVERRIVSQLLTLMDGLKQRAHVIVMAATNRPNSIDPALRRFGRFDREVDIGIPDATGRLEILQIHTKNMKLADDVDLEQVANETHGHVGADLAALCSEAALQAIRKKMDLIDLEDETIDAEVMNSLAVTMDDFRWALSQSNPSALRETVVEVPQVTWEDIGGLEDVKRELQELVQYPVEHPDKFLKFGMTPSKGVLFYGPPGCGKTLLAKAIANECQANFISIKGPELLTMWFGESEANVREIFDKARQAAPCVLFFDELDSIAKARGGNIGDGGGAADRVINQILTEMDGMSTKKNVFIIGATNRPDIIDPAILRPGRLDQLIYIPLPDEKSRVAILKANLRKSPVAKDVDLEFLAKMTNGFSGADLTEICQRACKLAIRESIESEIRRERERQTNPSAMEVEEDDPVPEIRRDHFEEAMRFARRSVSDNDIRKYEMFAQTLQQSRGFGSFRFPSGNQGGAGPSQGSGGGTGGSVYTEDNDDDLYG
# STAT1 activ conf: STAT1 signaling activators, confirmation, cell-based, HTS, luciferase reporter | shares compounds with STAT1 act | NIH 3T3 STAT1-luciferase reporter, IFN-gamma potentiation, luminescence; 100% = IFN-gamma EC80 alone, no compound | activation (% of control), % at 5.7 µM | 1,200 compounds, 97% hits | AID 1262, 2008;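 active = activation above a set limit carried over from the earlier primary STAT1 screen, cut at about 140% in these data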;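 note: simple ratio to median IFN-gamma plus DMSO wells so 0% means no light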
# NFkB act STAT1ct: NF-kB reporter activators, TNF-alpha stimulated, counter-screen for STAT1 activator project, cell-based, HEK293T, luciferase luminescence. shares compounds with STAT1 act. 100% = TNF-alpha with vehicle only. activation (% of control), % at 5.7 µM. 1,200 compounds, 43% hits. AID 1306, 2008;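 active = activation above the mean of solvent-only control wells plus 3 SD, set per campaign, cut at about 130% in these data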;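 note: TNF-alpha given at a submaximal dose yielding about 80% of full reporter signal; values are well signal over median control so 100% means no change and 0% no light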
# STAT3 act STAT1c: STAT3 reporter activation by STAT1 hits, confirmation, counter-screen for STAT1 activator project, U3A cells, luciferase, luminescence. shares compounds with STAT1 act. IL-6; cells lack STAT1; 100 = IL-6 alone, no compound effect. activation (% of control), % at 5.7 µM. 1,200 compounds, 46% hits;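 active = activation above the solvent-only control well mean plus 3 SD, set per plate batch, cut at about 110% in these data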;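 note: 0% = no luminescence and 100% = median IL-6 plus DMSO wells; higher means more STAT3 reporter activation so hits are non-selective activators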
# Active calls of the source: *; · = not tested or not shown.
SMILES,NF-kB neuron act,Mdm2 ligase inh,APP 5'UTR act,Wee1 degr inh,STAT1 act,p97 inhibitor,STAT1 activ conf,NFkB act STAT1ct,STAT3 act STAT1c
O=c1[nH]c(-c2ccccn2)nc2sc(-c3ccccc3)cc12,1.6,-36,-27,-1,298*,1,473*,225*,119*
CCOC(=O)c1ccc2nc(NC(C)=O)sc2c1,2.8,-7,80,9.4*,161*,3,168*,124,109
Cc1cc(/C=C2/C(=O)N(C)C(=S)N2C)ccc1N1CCCC1,3.2,-25,118,-1,175*,2,168*,135*,146*
Cc1cc(N2CCN(C)CC2)ccc1NC(=O)c1c2c(nc3ccccc13)CCN(Cc1ccccc1)C2,1.3,-19,-13,2,166*,-8,118,110,115*
O=[N+]([O-])c1cccc(-c2nnc(C3CC3)o2)c1,·,-6,·,-2,·,6,·,·,·
CCn1c(N2CCN(S(=O)(=O)c3ccc(F)cc3)CC2)nc2ccccc21,0.79,8,-3,3,85,4,·,·,·
Cc1c(N=C2N=C(NC(=O)Nc3ccc(Cl)cc3)c3ccccc32)c(=O)n(-c2ccccc2)n1C,0.94,-11,5,0,96,0,·,·,·
O=C(Cn1c2[n+](c3ccccc31)CC(O)CS2)c1ccccc1 (centres undefined),1.1,-32,2,2,110,6,·,·,·
CC(=O)Cc1nsc(Nc2ccc(F)cc2)n1,1.2,-3,-5,0,110,3,·,·,·
O=C(Nc1cnc2ccccc2c1)c1ccco1,6.2*,-53,157*,3,152*,5,183*,105,90
Cc1ccc(C(=O)N2CCCC(C(=O)c3ccc(Oc4ccccc4)cc3)C2)cn1 (centres undefined),0.96,-7,2,-3,88,-3,·,·,·
O=C(NCc1ccccc1Cl)C(=O)NCC1OCCN1S(=O)(=O)c1cccs1 (centres undefined),1.2,-11,-16,-3,98,-2,·,·,·
CCN(CC)S(=O)(=O)c1ccc(OC)c(NC(=O)c2cc(C)on2)c1,1,-32,-8,0,101,4,·,·,·
Cc1nc(N)sc1-c1csc(Nc2ccccn2)n1,1,1,72,-2,169*,10,183*,131,129*
Clc1ccccc1OCc1nc(-c2ccncc2)no1,4.1*,-2,194*,2,162*,-4,184*,131,117*
C/C(=N\NC(=O)c1ccc(Br)cc1)c1ccccc1,5.7*,-40,97,-4,159*,-1,195*,128,110
O=C(Nc1ccc2c(c1)OCO2)c1ccc(Br)s1,10*,-36,162*,8,181*,-8,204*,131,132*
O=C1/C(=C\c2ccc3c(c2)OCO3)CCC/C1=C/c1ccc2c(c1)OCO2,1.2,-20,-2,0,102,10,·,·,·
COc1ccc(-c2csc(N3C(=O)CNC3=S)n2)cc1,5.3*,-17,204*,5,179*,6,260*,114,104
O=C(Oc1ccc(-c2cnc3ccccc3n2)cc1)c1ccco1,2.7,-38,80,3,155*,-4,190*,103,102
Cc1ccc2oc(=O)c3cc(C(=O)N4CCN(C)CC4)sc3c2c1,·,0,·,-2,·,8,·,·,·
Fc1ccc(-c2cc(-c3cccs3)cc(-c3ccccc3)n2)cc1,·,-8,·,0,·,7,·,·,·
COc1ccc(N=Cc2c(O)[nH]c3ccccc23)cc1,4.9*,-21,181*,0,216*,-1,269*,135*,111*
CN(c1ccc(O)cc1)c1nc(-c2ccccc2)cs1,6.9*,-24,243*,3,186*,-4,238*,114,120*
CN(Cc1ccccc1)c1ccc(C(=O)O)cc1[N+](=O)[O-],1,-8,-16,1,95,5,·,·,·
SMILES,NF-kB neuron act,Mdm2 ligase inh,APP 5'UTR act,Wee1 degr inh,STAT1 act,p97 inhibitor,STAT1 activ conf,NFkB act STAT1ct,STAT3 act STAT1c
FC(F)(F)c1cnc2c(-c3ccccc3)n[nH]c2c1,1.8,-14,47,1,161*,4,137*,110,102
CN1c2ccccc2C(C)(C)C12C=Nc1c(ccc3ccccc13)O2 (centres undefined),0.49,-22,21,-2,88,-1,·,·,·
CN(C(=O)CS(=O)(=O)c1cccc(Cl)c1)c1ccccc1,1.1,-18,19,-3,95,-1,·,·,·
Oc1ccc(-c2csc(Nc3ncccn3)n2)c(O)c1,8.1*,-3,154*,6,176*,1,216*,144*,109
O=C(NC12CC3CC(CC(C3)C1)C2)c1ccc(-c2cccc(Cl)c2)o1,0.82,-10,192*,-1,164*,0,210*,143*,128*
O=C(CN1C(=O)C(=O)N(C2CCCC2)C1=O)Nc1ccc(N2CCOCC2)cc1,1.3,9,0,3,101,2,·,·,·
N#C/C(=C/c1ccc(N2CCCCC2)o1)C(=O)Nc1ccc(Cl)cc1,1.5,-8,35,0,155*,-1,183*,130,90
Cc1c(NC(=O)Nc2ccc(Cl)c(Cl)c2)sc(=S)n1C,·,·,-9,-2,101,1,·,·,·
O=C(NCCC1=CCCCC1)c1ccc([N+](=O)[O-])cc1,4.8*,-25,160*,-1,151*,-2,189*,118,160*
O=C(/C=C\Nc1ccc2c(c1)OCO2)c1ccc(Cl)s1,0.96,-82,164*,1,157*,8,200*,88,83

# High-throughput results as filed in PubChem.
